# Source: ChEMBL document CHEMBL1126061, “Cyclic RGD peptide analogues as antiplatelet antithrombotics” (J Med Chem, 1992)
# *1 amine or outer side, *2 acyl side, *3 side chain or, on linkers, in order; H or OH if unused. Where a SMILES comes first, the peptide text is derived from it. Bridges are numbered along the chain shown (N, C = ends). [ ]: non-standard residue; d: D form. Cys(O)(CH2CO) = O=C([C@H](C[S+]([O-])CC(=O)[*:3])N[*:1])[*:2]
# Key:
# Type in all cases: protein-complex assay
# [1] = biological target: T1, Integrin alpha-IIb/beta-3 (Homo sapiens, UniProt P05106+P08514); test: Inhibition of Fibrinogen binding to Fibrinogen receptor
# T1 sequence (P05106 27-788 limits assumed): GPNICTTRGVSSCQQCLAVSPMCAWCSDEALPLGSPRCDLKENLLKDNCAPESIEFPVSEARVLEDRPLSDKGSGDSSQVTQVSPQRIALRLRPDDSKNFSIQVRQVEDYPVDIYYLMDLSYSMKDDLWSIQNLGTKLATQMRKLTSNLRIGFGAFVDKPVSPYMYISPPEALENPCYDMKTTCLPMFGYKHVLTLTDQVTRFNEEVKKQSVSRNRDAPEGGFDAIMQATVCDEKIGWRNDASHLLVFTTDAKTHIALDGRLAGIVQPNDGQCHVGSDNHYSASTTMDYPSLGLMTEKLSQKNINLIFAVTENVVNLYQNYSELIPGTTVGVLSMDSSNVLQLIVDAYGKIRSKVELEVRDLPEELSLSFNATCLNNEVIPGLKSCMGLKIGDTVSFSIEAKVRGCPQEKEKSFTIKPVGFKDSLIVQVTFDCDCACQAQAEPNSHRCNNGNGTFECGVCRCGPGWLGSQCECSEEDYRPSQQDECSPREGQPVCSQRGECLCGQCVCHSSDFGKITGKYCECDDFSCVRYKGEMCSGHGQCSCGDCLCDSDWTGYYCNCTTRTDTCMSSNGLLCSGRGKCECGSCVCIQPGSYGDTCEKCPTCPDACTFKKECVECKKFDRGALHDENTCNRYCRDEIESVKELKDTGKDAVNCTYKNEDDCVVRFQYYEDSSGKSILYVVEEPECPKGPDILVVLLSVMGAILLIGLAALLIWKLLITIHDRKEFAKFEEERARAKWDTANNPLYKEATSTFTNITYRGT
# T1 sequence (P08514 32-887 limits assumed): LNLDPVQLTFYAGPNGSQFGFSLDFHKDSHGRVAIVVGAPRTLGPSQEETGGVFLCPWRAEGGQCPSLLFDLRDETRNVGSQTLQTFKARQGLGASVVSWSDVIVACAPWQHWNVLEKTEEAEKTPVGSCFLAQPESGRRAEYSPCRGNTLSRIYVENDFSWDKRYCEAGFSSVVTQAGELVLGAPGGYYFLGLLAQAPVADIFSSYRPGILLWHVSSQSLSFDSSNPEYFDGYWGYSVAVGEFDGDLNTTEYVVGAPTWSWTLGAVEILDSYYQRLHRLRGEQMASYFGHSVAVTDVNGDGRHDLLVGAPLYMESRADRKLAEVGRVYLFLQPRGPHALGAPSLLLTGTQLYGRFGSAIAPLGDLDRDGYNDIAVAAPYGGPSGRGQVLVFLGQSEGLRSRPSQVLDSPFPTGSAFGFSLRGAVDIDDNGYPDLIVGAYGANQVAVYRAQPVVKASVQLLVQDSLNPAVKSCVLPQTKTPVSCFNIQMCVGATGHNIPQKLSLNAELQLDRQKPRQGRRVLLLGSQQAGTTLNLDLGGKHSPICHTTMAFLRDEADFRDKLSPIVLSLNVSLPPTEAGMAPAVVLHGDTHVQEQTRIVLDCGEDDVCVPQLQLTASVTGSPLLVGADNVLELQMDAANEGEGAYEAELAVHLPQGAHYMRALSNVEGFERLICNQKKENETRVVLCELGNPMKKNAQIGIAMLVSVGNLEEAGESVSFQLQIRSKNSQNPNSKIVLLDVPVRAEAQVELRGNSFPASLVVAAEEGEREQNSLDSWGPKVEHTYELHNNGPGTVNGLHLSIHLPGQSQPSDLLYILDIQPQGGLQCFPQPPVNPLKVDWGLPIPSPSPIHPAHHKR
# T1 sequence (P08514 891-1039 limits assumed): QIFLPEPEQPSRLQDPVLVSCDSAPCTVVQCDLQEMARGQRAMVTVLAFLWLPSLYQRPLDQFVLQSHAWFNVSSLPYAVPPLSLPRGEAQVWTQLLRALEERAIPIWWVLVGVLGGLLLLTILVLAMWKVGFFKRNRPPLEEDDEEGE
# How it was run: (§1)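 Solid-phase ELISA: human fibrinogen (10 µg/mL) coated, BSA-blocked; samples plus purified human platelet GPIIbIIIa (40 µg/mL) incubated 1 h at room temperature. Bound receptor detected with anti-GPIIbIIIa antibody AP3 (1 µg/mL, 1 h), then goat anti-mouse HRP (1 h); OPD/H2O2 at pH 5, stopped with H2SO4, absorbance 492-405 nm. IC50 from four-parameter fit; n ≥ 3.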
# [2] = biological target: T1, Integrin alpha-IIb/beta-3; test: The compound was tested for the inhibition of fibrinogen receptor; how it was run: as §1
# [3] = biological target: T1, Integrin alpha-IIb/beta-3; test: Inhibition of Fibrinogen receptor; how it was run: as §1
IC50 [1] [nM],IC50 [2] [nM],IC50 [3] [nM],SMILES
16,6.6,–,N=C(N)NCCC[C@@H]1NC(=O)[C@H](Cc2ccccc2)NC(=O)C[S+]([O-])C[C@@H](C(=O)O)NC(=O)[C@H](CC(=O)O)NC(=O)CNC1=O (stereo partly specified)
4.5,2.9,–,CC(C)[C@@H]1NC(=O)C[S+]([O-])C[C@@H](C(=O)O)NC(=O)[C@H](CC(=O)O)NC(=O)CNC(=O)[C@H](CCCNC(=N)N)NC1=O (stereo partly specified) (VRGD[Cys(O)(CH2CO)]-OH; lactam N-5)
33,5.6,–,N=C(N)NCCC[C@@H]1NC(=O)[C@@H](Cc2ccccc2)NC(=O)C[S+]([O-])C[C@@H](C(=O)O)NC(=O)[C@H](CC(=O)O)NC(=O)CNC1=O (stereo partly specified)
–,180,–,N=C(N)NCCC[C@@H]1NC(=O)CNC(=O)C(c2ccc(C(F)(F)F)cc2)SC[C@@H](C(=O)O)NC(=O)[C@H](CC(=O)O)NC(=O)CNC1=O (stereo in doubt; 22A)
–,5.4,–,CCCC1SC[C@@H](C(=O)O)NC(=O)[C@H](CC(=O)O)NC(=O)CNC(=O)[C@H](CCCNC(=N)N)NC(=O)CNC1=O (stereo in doubt; 23B)
–,11.4,–,N=C(N)NCCC[C@@H]1NC(=O)[C@H]2CCCN2C(=O)CSC[C@@H](C(=O)O)NC(=O)[C@H](CC(=O)O)NC(=O)CNC1=O ({CH2CO}-[dP]RGDC-OH; thioether N-5)
–,3.6,–,CC(C)(C)C[C@@H]1NC(=O)CSC[C@@H](C(=O)O)NC(=O)[C@H](CC(=O)O)NC(=O)CNC(=O)[C@H](CCCNC(=N)N)NC1=O
–,6,–,N=C(N)NCCC[C@@H]1NC(=O)[C@H](CC(N)=O)NC(=O)C[S+]([O-])C[C@@H](C(=O)O)NC(=O)[C@H](CC(=O)O)NC(=O)CNC1=O (stereo in doubt; 67A)
–,6.8,–,N=C(N)NCCC[C@@H]1NC(=O)[C@@H](Cc2c[nH]cn2)NC(=O)CSC[C@@H](C(=O)O)NC(=O)[C@H](CC(=O)O)NC(=O)CNC1=O
–,5.7,–,N=C(N)NCCC[C@@H]1NC(=O)CNC(=O)C(c2cccc(C(F)(F)F)c2)SC[C@@H](C(=O)O)NC(=O)[C@H](CC(=O)O)NC(=O)CNC1=O (stereo in doubt; 24B)
–,4,–,N=C(N)NCCC[C@@H]1NC(=O)[C@H](Cc2c[nH]c3ccccc23)NC(=O)CSC[C@@H](C(=O)O)NC(=O)[C@H](CC(=O)O)NC(=O)CNC1=O
–,19,–,N=C(N)NCCC[C@@H]1NC(=O)c2cccc(c2)CSC[C@@H](C(=O)O)NC(=O)[C@H](CC(=O)O)NC(=O)CNC1=O
–,–,31,N=C(N)NCCC[C@H](N)C(=O)NCC(=O)N[C@@H](CC(=O)O)C(=O)N[C@@H](Cc1ccccc1)C(=O)O (H-RGDF-OH)
–,38,–,CC(C)C[C@H]1NC(=O)CSC[C@@H](C(=O)O)NC(=O)[C@H](CC(=O)O)NC(=O)CNC(=O)[C@H](CCCNC(=N)N)NC1=O
25,3.9,–,CC(C)C[C@@H]1NC(=O)C[S+]([O-])C[C@@H](C(=O)O)NC(=O)[C@H](CC(=O)O)NC(=O)CNC(=O)[C@H](CCCN=C(N)N)NC1=O (stereo partly specified) (LRGD[Cys(O)(CH2CO)]-OH; lactam N-5)
–,6,–,N=C(N)NCCC[C@@H]1NC(=O)[C@H](CC(=O)O)NC(=O)C[S+]([O-])C[C@@H](C(=O)O)NC(=O)[C@H](CC(=O)O)NC(=O)CNC1=O (stereo partly specified) (DRGD[Cys(O)(CH2CO)]-OH; lactam N-5)
–,70,–,NC(N)=NCCC[C@H](N)C(=O)NCC(=O)N[C@@H](CC(=O)O)C(=O)N[C@@H](Cc1ccc(O)cc1)C(=O)O (H-RGDY-OH)
–,23,–,N=C(N)NCCC[C@@H]1NC(=O)CNC(=O)C(c2ccccc2C(F)(F)F)SC[C@@H](C(=O)O)NC(=O)[C@H](CC(=O)O)NC(=O)CNC1=O (stereo in doubt; 20A)
–,7,–,N=C(N)NCCC[C@@H]1NC(=O)[C@H](Cc2ccccc2)NC(=O)CSC[C@@H](C(=O)O)NC(=O)[C@H](CC(=O)O)NC(=O)CNC1=O

SMILES,IC50 [1] [nM],IC50 [2] [nM],IC50 [3] [nM]
N=C(N)NCCC[C@@H]1NC(=O)[C@H](CO)NC(=O)C[S+]([O-])C[C@@H](C(=O)O)NC(=O)[C@H](CC(=O)O)NC(=O)CNC1=O (stereo partly specified) (SRGD[Cys(O)(CH2CO)]-OH; lactam N-5),50,8,–
C[C@@H](O)[C@@H]1NC(=O)C[S+]([O-])C[C@@H](C(=O)O)NC(=O)[C@H](CC(=O)O)NC(=O)CNC(=O)[C@H](CCCN=C(N)N)NC1=O (stereo in doubt; 71B),–,10,–
N=C(N)NCCC[C@@H]1NC(=O)[C@H](Cc2ccc(O)cc2)NC(=O)C[S+]([O-])C[C@@H](C(=O)O)NC(=O)[C@H](CC(=O)O)NC(=O)CNC1=O (stereo in doubt; 70B),–,4.8,–
N=C(N)NCCC[C@@H]1NC(=O)[C@H](CCCCN)NC(=O)C[S+]([O-])C[C@@H](C(=O)O)NC(=O)[C@H](CC(=O)O)NC(=O)CNC1=O (stereo partly specified) (KRGD[Cys(O)(CH2CO)]-OH; lactam N-5),14,2.6,–
N=C(N)NCCC[C@@H]1NC(=O)[C@@H](Cc2ccc(O)cc2)NC(=O)CS(=O)(=O)C[C@@H](C(=O)O)NC(=O)[C@H](CC(=O)O)NC(=O)CNC1=O,–,2.1,–
CC(C)[C@H](NC(=O)[C@H](CC(=O)O)NC(=O)CNC(=O)[C@H](CCCN=C(N)N)NC(=O)CN)C(=O)O (H-GRGDV-OH),–,30,–
